Test results from ChEMBL document CHEMBL1156501, “Ibogaine, a noncompetitive inhibitor of serotonin transport, acts by stabilizing the cytoplasm-facing state of the transporter” (J Biol Chem, 2007).
The source made the active and inactive calls. The rule behind the calls is not given here.

Legend:
[1] = molecular target: T1, Sodium-dependent serotonin transporter (Homo sapiens, UniProt P31645)
[2] = molecular target: T1, Sodium-dependent serotonin transporter; assay: Displacement of [125I]beta-CIT from human SERT in human platelet membrane in presence of 5 uM ibogaine; format: cell membranes
[3] = system: Sodium-dependent serotonin transporter (Rattus norvegicus), P31652 [V281C]; assay: Effect on 2-(aminoethyl)methanethiosulphonate hydrobromide-induced inactivation of rat SERT V281C mutant assessed as increase in rate constant for inactivation
How it was run: (§1)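 Membranes from HeLa cells expressing rat SERT cysteine mutants were filter-bound and treated for 10 min with a range of MTSEA concentrations plus 10 μM ibogaine, 5-HT or cocaine. After washing, residual 0.1 nM [125I]β-CIT binding was measured. The MTSEA concentration giving half-maximal inactivation was used to calculate the inactivation rate constant.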

[4] = system: Sodium-dependent serotonin transporter (Rattus norvegicus), P31652 [S404C]; assay: Effect on 2-(aminoethyl)methanethiosulphonate hydrobromide-induced inactivation of rat SERT S404C mutant assessed as increase in rate constant for inactivation
How it was run: as §1

[5] = species: Rattus norvegicus; assay: Effect on 2-(aminoethyl)methanethiosulphonate hydrobromide-induced inactivation of rat SERT K279 mutant
How it was run: (§2)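 Membranes from HeLa cells expressing rat SERT X5C or K279C (X5C background) were treated with 2 mM MTSEA plus graded ibogaine. Membranes were washed free of MTSEA and ibogaine, then residual binding was measured with 0.1 nM [125I]β-CIT for 1.5 h at room temperature.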

[6] = system: Sodium-dependent serotonin transporter (Rattus norvegicus), P31652 [S277C]; assay: Effect on 2-(aminoethyl)methanethiosulphonate hydrobromide-induced inactivation of rat SERT S277C mutant assessed as increase in rate constant for inactivation
How it was run: as §1

[7] = species: Rattus norvegicus; assay: Effect on 2-(aminoethyl)methanethiosulphonate hydrobromide-induced inactivation of rat SERT […] mutant assessed as increase in rate constant for inactivation
How it was run: as §1

[8] = system: Sodium-dependent serotonin transporter (Rattus norvegicus), P31652 [G273C]; assay: Effect on 2-(aminoethyl)methanethiosulphonate hydrobromide-induced inactivation of rat SERT G273C mutant assessed as increase in rate constant for inactivation
How it was run: as §1

[9] = system: Sodium-dependent serotonin transporter (Rattus norvegicus), P31652 [T276C]; assay: Effect on 2-(aminoethyl)methanethiosulphonate hydrobromide-induced inactivation of rat SERT T276C mutant assessed as increase in rate constant for inactivation
How it was run: as §1

[10] = species: Rattus norvegicus; assay: Effect on 2-(aminoethyl)methanethiosulphonate hydrobromide-induced inactivation of rat SERT X5C mutant
How it was run: as §2

[11] = system: Sodium-dependent serotonin transporter (Rattus norvegicus), P31652 [K272C]; assay: Effect on 2-(aminoethyl)methanethiosulphonate hydrobromide-induced inactivation of rat SERT K272C mutant assessed as increase in rate constant for inactivation
How it was run: as §1

[12] = system: Sodium-dependent serotonin transporter (Rattus norvegicus), P31652 [Y107C]; assay: Effect on 2-(aminoethyl)methanethiosulphonate hydrobromide-induced inactivation of rat SERT Y107C mutant assessed as increase in rate constant for inactivation
How it was run: as §1

[13] = species: Rattus norvegicus; assay: Inhibition of 2-(aminoethyl)methanethiosulphonate hydrobromide-induced inactivation of rat SERT S277 mutant assessed as drug level causing half maximal protection from inactivation
How it was run: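 Membranes from HeLa cells expressing rat SERT S277C were treated with 50 μM MTSEA plus graded cocaine, ibogaine or 5-HT. After washing, residual [125I]β-CIT binding was measured. The drug concentration giving half-maximal protection from or potentiation of inactivation was fitted by nonlinear regression.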

[14] = system: Sodium-dependent serotonin transporter (Rattus norvegicus), P31652 [T284C]; assay: Effect on 2-(aminoethyl)methanethiosulphonate hydrobromide-induced inactivation of rat SERT T284C mutant assessed as increase in rate constant for inactivation
How it was run: as §1

[15] = molecular target: T2, Sodium-dependent serotonin transporter (Rattus norvegicus, UniProt P31652); assay: Displacement of [125I]beta-CIT from rat SERT expressed in HeLa cells; format: cell-based
[16] = molecular target: T2, Sodium-dependent serotonin transporter; assay: Inhibition of [3H]5HT uptake at rat SERT expressed in HeLa cells; format: cell-based
[17] = compound: COC(=O)[C@H]1[C@@H](OC(=O)c2ccccc2)C[C@@H]2CC[C@H]1N2C; assay: (§3) Inhibition of [3H]5HT transport at rat SERT expressed in pig LLC-PK1 cells at 5 uM; format: cell-based
How it was run: (§4)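 LLC-PK1 cells stably expressing rat SERT were grown as monolayers. Uptake of [3H]5-HT at varied concentrations was measured for 5 min with or without 5 μM ibogaine. Nonspecific uptake was defined with 100 μM cocaine. Km and Vmax were fitted, with an Eadie-Hofstee plot also shown.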

[18] = compound: CC[C@H]1C[C@H]2C[C@H]3c4[nH]c5ccc(OC)cc5c4CCN(C2)[C@@H]13; assay: as §3; format: cell-based
How it was run: as §4

T1 sequence (P31645 whole entry): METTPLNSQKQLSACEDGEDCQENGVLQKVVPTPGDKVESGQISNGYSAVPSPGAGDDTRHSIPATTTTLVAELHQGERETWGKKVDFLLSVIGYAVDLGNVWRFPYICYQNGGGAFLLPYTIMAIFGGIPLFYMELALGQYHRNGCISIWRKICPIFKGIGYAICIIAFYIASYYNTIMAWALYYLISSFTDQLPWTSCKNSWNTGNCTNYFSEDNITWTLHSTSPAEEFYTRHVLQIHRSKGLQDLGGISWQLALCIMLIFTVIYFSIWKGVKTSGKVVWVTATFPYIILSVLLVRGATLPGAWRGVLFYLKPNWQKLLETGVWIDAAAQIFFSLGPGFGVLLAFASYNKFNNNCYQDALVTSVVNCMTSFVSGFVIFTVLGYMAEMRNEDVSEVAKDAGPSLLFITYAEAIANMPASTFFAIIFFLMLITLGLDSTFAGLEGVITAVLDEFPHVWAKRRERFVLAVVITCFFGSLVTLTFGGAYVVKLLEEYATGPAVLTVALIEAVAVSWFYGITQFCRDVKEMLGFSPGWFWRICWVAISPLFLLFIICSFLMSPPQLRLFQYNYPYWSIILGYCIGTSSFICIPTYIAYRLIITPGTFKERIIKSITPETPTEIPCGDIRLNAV

Molecule	Activity [3]	Activity [4]	Activity [6]	Activity [7]	Activity [8]	Activity [9]	Activity [11]	Activity [12]	Activity [13]	Activity [14]	other results
COC(=O)[C@H]1[C@@H](c2ccc(I)cc2)C[C@@H]2CC[C@H]1N2C											Kd [1]: 0.00088 µM; Kd [2]: 0.00282 µM
CC[C@H]1C[C@H]2C[C@H]3c4[nH]c5ccc(OC)cc5c4CCN(C2)[C@@H]13	Active	Active	Active	Active	Active	Active	Active	Active	0.98 µM	Active	Activity [5]: inactive; Activity [10]: inactive
CC[C@H]1C[C@@H]2C[C@H]3c4[nH]c5ccc(OC)cc5c4CCN(C2)[C@@H]13 [IBOGAINE]											IC50 [15]: 2.5 µM; IC50 [16]: 6.3 µM
NCCc1c[nH]c2ccc(O)cc12	Active	Active	Active	Active	Active	Active	Active	Active	0.68 µM	inactive	
COC(=O)[C@H]1[C@@H](OC(=O)c2ccccc2)C[C@@H]2CC[C@H]1N2C									0.58 µM		
Sodium-dependent serotonin transporter (Rattus norvegicus), P31652 (protein) METTPLNSQKVLSECKDREDCQENGVLQKGVPTTADRAEPSQISNGYSAVPSTSAGDEASHSIPAATTTLVAEIRQGERETWGKKMDFLLSVIGYAVDLGNIWRFPYICYQNGGGAFLLPYTIMAIFGGIPLFYMELALGQYHRNGCISIWRKICPIFKGIGYAICIIAFYIASYYNTIIAWALYYLISSLTDRLPWTSCTNSWNTGNCTNYFAQDNITWTLHSTSPAEEFYLRHVLQIHQSKGLQDLGTISWQLTLCIVLIFTVIYFSIWKGVKTSGKVVWVTATFPYIVLSVLLVRGATLPGAWRGVVFYLKPNWQKLLETGVWVDAAAQIFFSLGPGFGVLLAFASYNKFNNNCYQDALVTSVVNCMTSFVSGFVIFTVLGYMAEMRNEDVSEVAKDAGPSLLFITYAEAIANMPASTFFAIIFFLMLITLGLDSTFAGLEGVITAVLDEFPHIWAKRREWFVLIVVITCVLGSLLTLTSGGAYVVTLLEEYATGPAVLTVALIEAVAVSWFYGITQFCSDVKEMLGFSPGWFWRICWVAISPLFLLFIICSFLMSPPQLRLFQYNYPHWSIVLGYCIGMSSVICIPTYIIYRLISTPGTLKERIIKSITPETPTEIPCGDIRMNAV											Km [17]: 0.2 µM; Vmax [17]: 35.7 pmol/min/mg; Km [18]: 0.17 µM; Vmax [18]: 14 pmol/min/mg
